Results on eight compounds are retold here after BindingDB's records for doi:10.1021/jm9811256 (Academy of Sciences of The Czech Republic, 1999).

For orientation: EC50 means the midpoint of the concentration-response curve.

A short description of assay [1]: Inhibitory activity against varicella zoster virus thymidine kinase (VZV TK-) 07/1 strain.
Assay [2] in a line: Inhibitory activity against herpes simplex virus type 1 (HSV-1) thymidine kinase (TK) VMW 1837 strain.
The nature of assay [3]: Inhibition of varicella zoster virus thymidine kinase (VZV TK+) YS/R strain.
In assay [4] the target is T1, Thymidine kinase (Human herpesvirus 3, UniProt Q6QCL9).
T1 sequence (Q6QCL9 whole entry): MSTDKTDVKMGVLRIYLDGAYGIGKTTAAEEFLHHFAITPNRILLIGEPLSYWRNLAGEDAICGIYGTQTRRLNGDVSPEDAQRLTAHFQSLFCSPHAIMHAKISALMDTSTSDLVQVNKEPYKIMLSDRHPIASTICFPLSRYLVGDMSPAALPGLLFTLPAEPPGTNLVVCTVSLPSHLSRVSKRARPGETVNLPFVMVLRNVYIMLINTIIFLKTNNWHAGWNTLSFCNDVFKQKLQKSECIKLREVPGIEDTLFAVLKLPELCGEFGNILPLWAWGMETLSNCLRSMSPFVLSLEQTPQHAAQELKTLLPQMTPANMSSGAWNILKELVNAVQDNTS
The experiment in a line: Inhibitory activity against varicella zoster virus thymidine kinase (VZV TK+) YS strain. An outline of the steps:
(§1)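 HEL cell cultures were grown to confluence and infected with 100 CCID50 of VZV. After a 1 h adsorption period, unbound virus was removed and compound was added at serial concentrations (400, 200, 100, ... μg/mL). Cytopathic effect was read when untreated virus controls reached full cytopathicity.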

The nature of assay [5]: Inhibitory activity against varicella zoster virus thymidine kinase (VZV TK+) OKA strain.
Assay [6] in a line: Inhibition of herpes simplex virus type 1 thymidine kinase (HSV-1 TK-) B2006 strain.
The nature of assay [7]: Inhibitory activity against varicella zoster virus thymidine kinase (VZV TK+) YS strain.
Assay [8] deals with T1, Thymidine kinase. The experiment in a line: Inhibitory activity against varicella zoster virus thymidine kinase (VZV TK+) OKA strain. An outline of the steps:
as §1

With `Nc1cc2c(ncn2CCOCP(=O)(O)O)c(O)n1`, the EC50 in assay [1] turned out to be 3.22 µM; in assay [2], 6.93 µM; in assay [3] it was 1.76 µM; at Thymidine kinase [4] it was 5.55 µM; in assay [5], 2.56 µM; in assay [6] it was 24.2 µM.
In the case of `CC(C)CCCCCOP(=O)(COCCn1cnc2c(O)nc(N)nc21)OCCCCCC(C)C`, the EC50 in assay [1] is 35 µM; in assay [7], 8.17 µM; on Thymidine kinase [8] it was 21.4 µM; in assay [2], more than 155 µM; in assay [6] it was more than 155 µM.
Take `CC(C)CCCCCOP(=O)(O)COCCn1cnc2c(O)nc(N)nc21`: the EC50 turned out to be 87.1 µM in assay [1]; 32.3 µM in assay [7]; 597 µM in assay [2]; 3.98 µM in assay [5]; 597 µM in assay [6].
As to `CC(C)OP(=O)(COCCn1cnc2c(N)ncnc21)OC(C)C`, the EC50 in assay [1] was 55.9 µM; in assay [7], 111 µM; in assay [2], more than 1110 µM; in assay [5], 19.5 µM; in assay [6], more than 1110 µM.
With `Nc1nc(S)c2c(ncn2CCOCP(=O)(O)O)n1`, the EC50 in assay [1] was 65.5 µM; in assay [7], 98.2 µM; in assay [2], 65.5 µM; in assay [5], 121 µM; in assay [6] it was more than 327 µM.
For `Nc1ccnc2c1ncn2CCOCP(=O)(O)O`, the EC50 in assay [1] is 1100 µM; in assay [7], 734 µM; in assay [2], 551 µM; in assay [5] it was more than 1460 µM; in assay [6], 734 µM.
With `Nc1cc2c(ncn2CCOCP(=O)(O)O)c(N)n1`, the EC50 in assay [1] was more than 17.4 µM; in assay [7] it was more than 17.4 µM; in assay [2] it was 243 µM; in assay [5], more than 17.4 µM; in assay [6], 1390 µM.
With `CC(C)CCCCCOP(=O)(COCCn1cnc2nc(N)nc(O)c21)OCCCCCC(C)C`, the EC50 is 50.6 µM in assay [1]; 58.4 µM in assay [7]; more than 31.1 µM in assay [2]; 62.3 µM in assay [5]; more than 31.1 µM in assay [6].
